Calls of active or inactive are those of the source. The rule behind the calls is not given here.
Columns and labels:
Histamine H1 receptor [1] = biological target: T1, Histamine H1 receptor (Cavia porcellus, UniProt P31389); assay: Compound was tested for H1-antihistamine activity in guinea pig ileum.; assay type: functional, tissue-based; conditions: read-out: pA2 (converted)
Outline: (§1)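 Isolated guinea pig ileum under ca. 1 g tension in Tyrode solution, with isotonic recording of histamine contractions. Method A: repeat histamine dose-response curves at increasing antagonist concentrations, then Schild plot of log(DR−1) vs −log molar concentration; pA2 is the abscissa intercept. Method B: 10-min antagonist exposure, then double histamine dose (~50% maximal single dose), three antagonist doses each tested three times.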

Histamine H1 receptor [2] = biological target: T1, Histamine H1 receptor; assay: H1-antihistamine activity in guinea pig ileum; assay type: functional, tissue-based; conditions: read-out: pA2 (converted); outline: as §1
Rattus norvegicus [3] = species on record: Rattus norvegicus; assay: Compound was tested for the inhibition of release of histamine in rat passive peritoneal anaphylaxis; assay type: functional, organism-based
Outline: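 Rat passive peritoneal anaphylaxis: antiserum i.p. sensitization for 2 h, then i.p. ovalbumin challenge (0.4 mg/mL in 5 mL Tyrode). Compound given i.p. in saline 30 s before antigen; dose expressed as concentration in 6 mL fluid. Peritoneal fluid taken at 5 min, supernatant TCA-treated, histamine measured spectrofluorimetrically. 5–7 rats/dose; % inhibition vs positive controls; ED50 from log-dose regression.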

Rattus norvegicus [4] = species on record: Rattus norvegicus; assay: Compound was tested for the inhibition of release of extravasation in rat passive peritoneal anaphylaxis; assay type: functional, organism-based
Outline: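 Rats passively sensitized i.p. with 2 mL 1:5 rat antiserum. Two hours later, i.v. Pontamine Sky Blue, then i.p. challenge with 5 mL Tyrode containing 0.4 mg/mL ovalbumin and heparin. Compound given i.p. in 1 mL saline 30 s before antigen; dose expressed as concentration in 6 mL injected. Peritoneal fluid collected at 5 min; dye read at OD 625 nm. 5–7 rats/dose; ED50 from log-dose regression.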

[5] = biological target: Histamine H1 receptor (Cavia porcellus) (UniProt P31389); assay: Compound was tested for H1-antihistamine activity in guinea pig ileum; IA = Inactive; assay type: functional, tissue-based; outline: as §1
Histamine H1 receptor (Cavia porcellus), sequence (P31389 whole entry): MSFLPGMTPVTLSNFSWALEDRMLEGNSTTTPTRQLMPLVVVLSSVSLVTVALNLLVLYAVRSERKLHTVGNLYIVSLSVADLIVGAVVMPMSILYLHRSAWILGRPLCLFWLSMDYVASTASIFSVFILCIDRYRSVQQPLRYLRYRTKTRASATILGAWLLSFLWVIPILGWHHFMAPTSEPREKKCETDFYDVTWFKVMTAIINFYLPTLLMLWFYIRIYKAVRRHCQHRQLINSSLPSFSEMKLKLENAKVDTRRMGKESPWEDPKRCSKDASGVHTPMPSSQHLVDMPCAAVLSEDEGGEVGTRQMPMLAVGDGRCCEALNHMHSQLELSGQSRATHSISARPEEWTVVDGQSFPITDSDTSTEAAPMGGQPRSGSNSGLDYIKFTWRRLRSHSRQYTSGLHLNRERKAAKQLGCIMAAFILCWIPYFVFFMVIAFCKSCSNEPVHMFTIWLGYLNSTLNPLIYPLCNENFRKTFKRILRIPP

T1 sequence (P31389 whole entry): as above

Kb (Histamine H1 receptor [1])	Kb (Histamine H1 receptor [2])	IC50 (Rattus norvegicus [3])	IC50 (Rattus norvegicus [4])	pA2 [5]	Structure (SMILES)
79.4 nM	–	–	–	–	Cc1c(OCCCN(C)CCN(C)Cc2ccc(Cl)cc2)ccc2c(O)c3nnnc-3oc12
–	3.98 nM	2300 nM	10000 nM	–	Cc1c(OCCCN2CCN(Cc3ccccc3Cl)CC2)ccc2c(O)c3nnnc-3oc12
–	1.58 nM	840 nM	55000 nM	–	Cc1c(OCCCN2CCN(Cc3ccc(Cl)cc3)CC2)ccc2c(O)c3nnnc-3oc12
–	15.8 nM	100 nM	> 20000 nM	–	Cc1c(OCCCN2CCN(Cc3ccccn3)CC2)ccc2c(O)c3nnnc-3oc12

Second part, the compound before the results:

Structure (SMILES)	Kb (Histamine H1 receptor [1])	Kb (Histamine H1 receptor [2])	IC50 (Rattus norvegicus [3])	IC50 (Rattus norvegicus [4])	pA2 [5]
Cc1ccc(CN2CCN(CCCOc3ccc4c(O)c5nnnc-5oc4c3C)CC2)cc1	15.8 nM	–	890 nM	> 20000 nM	–
Cc1c(OCCCN2CCN(Cc3cccc(Cl)c3)CC2)ccc2c(O)c3nnnc-3oc12	–	3.98 nM	1000 nM	> 20000 nM	–
O=C(O)c1cc(=O)c2c(OCC(O)COc3cccc4oc(C(=O)O)cc(=O)c34)cccc2o1	–	–	–	–	inactive
COc1ccc(CN2CCN(CCCOc3ccc4c(O)c5nnnc-5oc4c3C)CC2)cc1	63.1 nM	–	–	–	–
Oc1c2nnnc-2oc2cc(OCCCN3CCN(Cc4ccc(Cl)cc4)CC3)ccc12	–	0.794 nM	5400 nM	31000 nM	–
CN1CCC(=C2c3ccccc3CC(=O)c3sccc32)CC1 [KETOTIFEN]	–	–	> 200000 nM	–	–
COc1ccc(CN(CCN(C)C)c2ccccn2)cc1 [PYRILAMINE]	–	–	> 200000 nM	–	–
